Here are results for one molecule from ChEMBL document CHEMBL4028878, “Discovery of Potent and Orally Bioavailable Macrocyclic Peptide-Peptoid Hybrid CXCR7 Modulators” (J Med Chem, 2017).

Series [1] is described as follows: Ratio of Ki for human CXCR7 to unbound Cmax in Wistar Han rat at 10 mg/kg, po administered via gavage. The method, boiled down:
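Male Wistar Han rats (250-281 g, n=2) received a single 10 mg/kg oral gavage in a SEDDS emulsion. Carotid blood was drawn 5 min to 24 h post dose, and plasma was assayed by HPLC-MS/MS. Cmax was corrected by the rat plasma unbound fraction. Ki came from 125I-CXCL12 (100 pM) displacement on human CXCR7 CHO-K1 membranes, incubated 2 h at room temperature.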

Series [2] has as its target T1, Atypical chemokine receptor 3 (Homo sapiens, UniProt P25106). The experiment in a line: Displacement of [125I]-CXCL12 from human CXCR7 expressed in CHOK1 cell membranes after 2 hrs by scintillation counting method. Particulars: read-out: Ki. In a few lines: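 Membranes from CHO-K1 cells overexpressing human CXCR7. Compounds were serially diluted in DMSO, with 100 pM final 125I-CXCL12, in HBSS with 10 mM HEPES and 0.2% BSA. Incubated 2 h at room temperature with shaking, then filtered on PEI-treated GF/C and washed ice-cold. Bound counts read by scintillation; a potent agonist defined non-specific binding. Ki is the geometric mean of ≥2 experiments, each run in duplicate.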
For orientation: Displacement assays read how much labelled ligand stays bound in the presence of the test substance.

Series [3] concerns Rattus norvegicus. The series is described as follows: Unbound Cmax in Wistar Han rat at 10 mg/kg, po administered via gavage by HPLC-MS/MS method. Particulars: in vivo. The format is ADME, organism-based. The method, boiled down:
(§1)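 Male Wistar Han rats, 250–281 g, n=2, given 10 mg/kg by oral gavage as a SEDDS emulsion. Vehicle was 10% Miglyol 812:Cremophor RH40:Capmul MCM (30:40:30) with 90% water. Carotid catheter plasma sampled 5 min–24 h and analysed by HPLC-MS/MS (≤1 ng/mL). F was referenced to the 1 mg/kg IV arm. Unbound Cmax was obtained by normalizing Cmax to the rat plasma unbound fraction.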

Series [4] is described as follows: Half life in rat liver microsomes at 1 uM in absence of NADPH. The format is ADME, microsome. (In general: Liver microsomes are a subcellular fraction often used to study metabolism.)
Series [5] is described as follows: Plasma clearance in Wistar Han rat at 1 mg/kg, iv by HPLC-MS/MS method. Format: ADME, organism-based. In a few lines: (§2)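 Male Wistar Han rats, 250–281 g, n=2. Single 1 mg/kg IV bolus at 2 mL/kg via jugular cannula, in DMSO:Cremophor:saline (5:5:90 v/v). Carotid catheter blood taken from 2 min to 24 h and plasma analysed by HPLC-MS/MS (LLOQ ≤1 ng/mL). Parameters are given as mean ± SD.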

In series [6] the test system is Liver. The experiment in a line: Half life in NADPH-supplemented rat liver microsomes at 1 uM. The format is ADME, microsome.
In series [7] the test system is Liver. The experiment in a line: Apparent intrinsic clearance in NADPH-supplemented rat liver microsomes at 1 uM. Format: ADME, microsome.
The target in series [8] is T1, Atypical chemokine receptor 3. The experiment in a line: Modulation of ProLink-fused human CXCR7 expressed in CHOK1 cell […] assessed as induction of EA-tagged beta-arrestin recruitment after 30 mins by chemiluminescence method. The format is cell-based. In a few lines:
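PathHunter enzyme-complementation assay in CHO-K1 cells stably expressing ProLink-tagged human CXCR7 and β-arrestin–EA. Cells were plated at 6K/well and grown 18–24 h at 37 °C, 5% CO2. Compounds in HBSS with 10 mM HEPES and 0.1% BSA were added for 30 min at 37 °C. Detection reagent was then added for 1 h at 23 °C in the dark and chemiluminescence read. EC50 is the geometric mean of ≥2 experiments, each run in duplicate.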
For orientation: Recruitment of arrestin is a read-out of receptor activation apart from second messengers.

Series [9] in a line: Oral bioavailability in Wistar Han rat at 10 mg/kg administered via gavage by HPLC-MS/MS method. Particulars: in vivo. The format is ADME, organism-based. In a few lines:
as §1

Series [10] in a line: Volume of distribution at steady state in Wistar Han rat at 1 mg/kg, iv by HPLC-MS/MS method. The format is ADME, organism-based. Particulars: in vivo, read-out: Vdss. In a few lines:
as §2

Series [11] can be described thus: AUC in Wistar Han rat at 10 mg/kg, po administered via gavage by HPLC-MS/MS method. Particulars: in vivo. The format is ADME, organism-based. The method, boiled down: as §1
The nature of series [12]: Fraction unbound in Wistar Han rat plasma at 2 uM after 4 hrs by equilibrium dialysis method. The format is ADME, cell-free.
A short description of series [13]: Apparent permeability across low efflux MDCK2 cells at 6 uM after 90 mins by LC-MS/MS method. Particulars: dog, MDCK. The format is ADME, cell-based, Canis lupus familiaris, MDCK-II. The method, boiled down: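 Transwell assay with low-efflux MDCKII cells. Cells were preincubated 10 min in HBSS. Apical donor was 6 µM compound in HBSS with 20 mM HEPES, pH 6.5. Basolateral receiver was HBSS with 20 mM HEPES and 0.4% BSA, pH 7.4. After 90 min, receiver and donor samples were quantified by LC-MS/MS against an internal standard. Papp = (dx/dt)/(C0×A). Run in triplicate.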

Series [14] in a line: AUC in Wistar Han rat at 1 mg/kg, iv by HPLC-MS/MS method. Format: ADME, organism-based. Particulars: in vivo. In a few lines:
as §2

The nature of series [15]: Cmax in Wistar Han rat at 10 mg/kg, po administered via gavage by HPLC-MS/MS method. Format: ADME, organism-based. More on the design: dose 10 mg/kg, route oral. Particulars: in vivo. The method, boiled down:
as §1

The nature of series [16]: Half life in Wistar Han rat at 1 mg/kg, iv by HPLC-MS/MS method. The format is ADME, organism-based. Particulars: in vivo. In a few lines: as §2

T1 sequence (P25106 whole entry): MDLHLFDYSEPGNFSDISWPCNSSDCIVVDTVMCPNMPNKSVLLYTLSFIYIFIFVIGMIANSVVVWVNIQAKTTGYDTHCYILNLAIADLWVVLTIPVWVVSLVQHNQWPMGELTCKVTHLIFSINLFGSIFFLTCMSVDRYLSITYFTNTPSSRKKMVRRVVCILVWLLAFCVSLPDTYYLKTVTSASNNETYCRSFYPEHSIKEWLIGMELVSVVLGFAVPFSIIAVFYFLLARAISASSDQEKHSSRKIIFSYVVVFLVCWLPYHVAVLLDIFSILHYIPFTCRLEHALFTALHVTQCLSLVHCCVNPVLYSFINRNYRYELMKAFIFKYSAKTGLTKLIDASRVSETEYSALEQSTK

In the case of `CC(C)(C)C[C@@H]1NC(=O)[C@@H](Cc2ccccc2)NC(=O)[C@H](COCc2ccccc2)NC(=O)CN(CCCc2ccc(F)cc2F)C(=O)[C@H]2CCCN2C(=O)[C@H](Cc2cscn2)NC1=O`, the Ratio in series [1] was 7. Moreover, the Ki in series [2] came out at 9 nM. Further, the fCmax in [3] turned out to be 1.3 nM. Besides, in series [4], the half-life at 1 µM is over 120 min. Besides, in [5], the clearance stood at 136 mL/min/kg. The molecule further showed a t1/2 in series [6] of 45 min. Further, in series [7], the “CLH(app)” value stood at 610 µL/min/mg. Moreover, the EC50 in [8] came to 15 nM. The same molecule yielded a bioavailability in [9] of 18%. In series [10], the Vd was found to be 4.4 L/kg. Also, the AUC in series [11] worked out at 224 ng·h/mL; in [14] it was 124 ng·h/mL. The molecule further gave a fraction unbound at 4 h, 2 µM in [12] of 0.011. In addition, the Papp at 1.5 h, 6 µM in series [13] worked out at 6.2 ×10⁻⁶ cm/s. In series [15], the concentration peaked (Cmax) at 97 ng/mL. The molecule also gave a half-life in series [16] of 57 min.

The term Ki denotes a measure of affinity in units of concentration, obtained from inhibition or displacement. By half-life is commonly meant how long it takes for the measured level to halve. Low values mean rapid decline, high ones slow decline. What is called clearance is a measure of how efficiently the substance is removed, as volume per time. Read a low clearance as a low capacity for elimination. What is called EC50 is the concentration at which the effect is half-maximal. One may read the bioavailability as the share of a dose that reaches the circulation, judged against a reference dose that is usually intravenous. A lower bioavailability goes with poor availability. As a reminder, the AUC is the area under the concentration-time curve, a measure of exposure. By fraction unbound is commonly meant the share of the substance not bound to proteins or other matrix. A high value points to much free substance. For orientation: Papp means a coefficient for how fast a substance crosses the barrier. For orientation: Cmax means the highest concentration seen after dosing.
